Source: ChEMBL document CHEMBL1123513, “Role of the C-terminal carboxylate in angiotensin II activity: alcohol, ketone, and ester analogues of angiotensin II” (1986)
Square brackets hold non-standard residues; d marks the D form. Peptide text beside a SMILES is read from it. * marks the point of attachment. αMeF = C[C@](N)(Cc1ccccc1)C(=O)O; Phe(ol) = N[C@H](CO)Cc1ccccc1; X1 = CC(=O)[C@H](Cc1ccccc1)N*

Assays:
Rattus norvegicus [1] = species on record: Rattus norvegicus; test: Compound was tested for oxytocic response in rat; type: functional
Rattus norvegicus [2] = species on record: Rattus norvegicus; test: Compound was tested for pressor response in rat; type: functional
Outline: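 Urethane-anesthetized male Zivic-Miller rats; blood pressure recorded from the cannulated left femoral artery via a linear core transducer. Peptides were injected into the cannulated right jugular vein with an automatic dispensing syringe. An AII dose-response curve was run before and after each analogue, so each animal served as its own control. Dose-response data are given as mean ± SEM, with the number of animals stated.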

| Compound | Activity (Rattus norvegicus [1]) [%] | Activity (Rattus norvegicus [2]) [%] |
| --- | --- | --- |
| CC(=O)N[C@@H](CC(N)=O)C(=O)N[C@@H](CCCN=C(N)N)C(=O)N[C@H](C(=O)N[C@@H](Cc1ccc(O)cc1)C(=O)N[C@H](C(=O)N[C@@H](Cc1c[nH]cn1)C(=O)N1CCC[C@H]1C(=O)N[C@@H](Cc1ccccc1)C(C)=O)C(C)C)C(C)C (Ac-NRVYVHP-X1) | 0.4 | 0.03 |
| COC(=O)[C@H](Cc1ccccc1)NC(=O)[C@@H]1CCCN1C(=O)[C@H](Cc1c[nH]cn1)NC(=O)[C@@H](NC(=O)[C@H](Cc1ccc(O)cc1)NC(=O)[C@@H](NC(=O)[C@H](CCCN=C(N)N)NC(=O)[C@H](CC(N)=O)NC(C)=O)C(C)C)C(C)C (Ac-NRVYVHPF-OMe) | 20 | 13 |
| CC(=O)N[C@@H](CC(N)=O)C(=O)N[C@@H](CCCN=C(N)N)C(=O)N[C@H](C(=O)N[C@@H](Cc1ccc(O)cc1)C(=O)N[C@H](C(=O)N[C@@H](Cc1c[nH]cn1)C(=O)N1CCC[C@H]1C(=O)N[C@H](CO)Cc1ccccc1)C(C)C)C(C)C (Ac-NRVYVHP[Phe(ol)]) | 0.09 | 0.001 |
| COC(=O)[C@](C)(Cc1ccccc1)NC(=O)[C@@H]1CCCN1C(=O)[C@H](Cc1c[nH]cn1)NC(=O)[C@@H](NC(=O)[C@H](Cc1ccc(O)cc1)NC(=O)[C@@H](NC(=O)[C@H](CCCN=C(N)N)NC(=O)[C@H](CC(N)=O)NC(C)=O)C(C)C)C(C)C (Ac-NRVYVHP[αMeF]-OMe) | 0.002 | 0.001 |
| H-NRVYVHPF-OH [ANGIOTENSIN AMIDE] | 100 | 100 |
